# Data: PMC5934316 (Oncogene, 2018)
# Where two headings read alike, the source gives them in different places.
# Legend:
# [1] = tested on: STAT3-dependent luciferase reporter; assay: STAT3-dependent luciferase reporter assay; assay type: cell-based, human; settings: for STAT3-dependent luciferase expression: MDA-MB-231 cells, Figure 1B
# Summary of the method: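 MDA-MB-231 cells stably carrying a STAT3-dependent luciferase reporter were treated with DMSO or test compound. Dose-response used graded concentrations; the time course used 2 μM for varying times. Luciferase activity was then measured with a commercial kit. Experiments were run at least three times.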
# [2] = tested on: recombinant STAT3; assay: Pull-down assay with immobilized BMA097, purified recombinant STAT3 proteins; assay type: binding; settings: silver staining
# Summary of the method: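 Purified recombinant STAT3 deletion proteins were mixed with test compound immobilised on CNBr-activated Sepharose 4B, after milk blocking in Tris-HCl pH 8.0/KCl/NP-40 binding buffer. Pulled-down material was separated by SDS-PAGE and detected by silver staining or STAT3 Western blot.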
# [3] = MTT survival assay; assay type: cell-based; settings: human, MCF10A cells, IC50, cytotoxicity
# [4] = tested on: MDA-MB-231; assay: Annexin V-FITC/PI apoptosis assay; assay type: cell-based, human
# Summary of the method: (§1)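 Cells grown in DMEM with 10% FBS at 37 °C, 5% CO2. Seeded at 3×10^5 cells/well in 6-well plates and exposed to test compound for 24 h. Stained with annexin V-FITC and propidium iodide and analysed by flow cytometry. Annexin V+/PI− plus double-positive cells were counted as apoptotic. Experiments were run at least three times.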
# [5] = target: JAK2 (Homo sapiens, UniProt O60674); assay: Western blot of JAK2 Tyr1007/1008 phosphorylation in MDA-MB-231 cells; assay type: cell-based
# Summary of the method: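 MDA-MB-231 cells were treated with test compound, and lysates were analysed by SDS-PAGE/PVDF Western blot. Blots were probed for total and Tyr1007/1008-phosphorylated JAK2, detected with HRP secondaries and ECL on film.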
# [6] = target: T1, STAT3 (Homo sapiens, UniProt P40763); assay: Pull-down assay with immobilized BMA097, MDA-MB-231 cell lysate; assay type: binding
# Summary of the method: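 Test compound was coupled to CNBr-activated Sepharose 4B and blocked with 10% milk in binding buffer (20 mM Tris-HCl pH 8.0, 150 mM KCl, 1 mM EDTA, 15% glycerol, 0.5% NP-40, 0.2 mM PMSF, protease inhibitors). Beads were mixed with MDA-MB-231 lysate. For competition, lysate was first incubated 30 min at 37 °C with DMSO, 400 μM free compound or an irrelevant compound. For elution, bound material was incubated 1 h with the same agents. Read-out was SDS-PAGE and STAT3 Western blot.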
# [7] = target: T1, STAT3; assay type: cell-based
# Summary of the method: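 In MDA-MB-231 cells, constitutive pSTAT3 was assessed after graded doses for 24 h or 2 μM over time, with actin as loading control. For IL-6 induction, serum-starved cells were pretreated, then given IL-6. Localisation after 24 h used methanol/acetone-fixed, Triton-permeabilised cells stained for (p)STAT3 with Alexa555 secondary and DAPI (confocal), or fractionation with histone/actin markers. Dimers were resolved by non-denaturing PAGE and Western blot.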
# [8] = tested on: MCF7; assay: MTT survival assay; assay type: cell-based; settings: Homo sapiens, read-out: IC50, survival
# Summary of the method: (§2)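 Breast cancer lines were cultured in DMEM + 10% FBS at 37 °C, 5% CO2. Cells were seeded at 3–4×10^3 per well in 96-well plates and treated with graded test-compound concentrations for 48 or 72 h. Viable cells were then measured by MTT. Experiments were run at least three times.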
# [9] = tested on: MDA-MB-231 xenografts; assay: In-vivo efficacy, xenograft tumors; set-up: species or system mice
# Summary of the method: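 Donor xenograft: 1×10^7 MDA-MB-231 cells injected s.c. into a 5-week-old female Balb/c nude mouse and grown 2 weeks. ~1.5-mm pieces were implanted s.c. in 4–6-week-old female nude mice. At ~100 mm3, five mice per group received vehicle, test compound or vincristine 0.6 mg/kg IP every 3 days for 18 days. Tumour volume was measured blinded every 3 days. IHC covered total/Tyr705-phosphorylated STAT3 and cleaved caspase 3.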
# [10] = tested on: MDA-MB-231 and MCF-7 cells; assay: JC-1 mitochondrial membrane potential assay; assay type: cell-based, human; settings: JC-1, 24 hours, both cell lines
# Summary of the method: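 MDA-MB-231 and MCF-7 cells were exposed to graded test-compound concentrations for 24 h. They were then stained with JC-1 (5 μg/mL) for 30 min at 37 °C, washed in PBS and analysed by flow cytometry. Δψm was taken as the ratio of red (aggregate) to green (monomer) fluorescence. Experiments were run at least three times.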
# [11] = tested on: MCF7; assay: Annexin V-FITC/PI apoptosis assay; assay type: cell-based, human
# Summary of the method: as §1
# [12] = tested on: breast cancer cells; assay: MTT survival assay, summary over breast cancer cells; assay type: cell-based; settings: Homo sapiens, 72 h, read-out: IC50 for breast cancer cells
# Summary of the method: as §2
# [13] = tested on: STAT3 target genes, cyclin D1 and Bcl-xL; assay: Real-time RT-PCR and Western blot of STAT3 target genes in MDA-MB-231 cells; assay type: cell-based, human; settings: mRNA by real-time RT-PCR and protein by Western blot
# Summary of the method: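 MDA-MB-231 cells were treated with graded test-compound concentrations. Cyclin D1, Bcl-xL and STAT3 mRNAs were measured by SYBR Green real-time RT-PCR and quantified by 2ΔΔCt against GAPDH (n=3). For protein, cells were treated for 24 h, then analysed by SDS-PAGE/PVDF Western blot with HRP secondaries and ECL on film, using actin as loading control.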
# [14] = Body weight in xenograft study; assay type: in vivo, mice
# Summary of the method: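 MDA-MB-231 tumour pieces (~1.5 mm) from a donor xenograft were implanted s.c. in the left flank of 4–6-week-old female Balb/c nude mice. At ~100 mm3, mice were randomised (5/group) to vehicle, 10 or 40 mg/kg test compound, or 0.6 mg/kg vincristine. Dosing was IP every 3 days for 18 days, with body weight recorded every 3 days.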
# [15] = tested on: MDA-MB-468; assay: MTT survival assay; assay type: cell-based; settings: Homo sapiens, read-out: IC50, survival
# Summary of the method: as §2
# [16] = tested on: MDA-MB-231; assay: MTT survival assay; assay type: cell-based; settings: Homo sapiens, read-out: IC50, survival
# Summary of the method: as §2
# T1 sequence (P40763 whole entry): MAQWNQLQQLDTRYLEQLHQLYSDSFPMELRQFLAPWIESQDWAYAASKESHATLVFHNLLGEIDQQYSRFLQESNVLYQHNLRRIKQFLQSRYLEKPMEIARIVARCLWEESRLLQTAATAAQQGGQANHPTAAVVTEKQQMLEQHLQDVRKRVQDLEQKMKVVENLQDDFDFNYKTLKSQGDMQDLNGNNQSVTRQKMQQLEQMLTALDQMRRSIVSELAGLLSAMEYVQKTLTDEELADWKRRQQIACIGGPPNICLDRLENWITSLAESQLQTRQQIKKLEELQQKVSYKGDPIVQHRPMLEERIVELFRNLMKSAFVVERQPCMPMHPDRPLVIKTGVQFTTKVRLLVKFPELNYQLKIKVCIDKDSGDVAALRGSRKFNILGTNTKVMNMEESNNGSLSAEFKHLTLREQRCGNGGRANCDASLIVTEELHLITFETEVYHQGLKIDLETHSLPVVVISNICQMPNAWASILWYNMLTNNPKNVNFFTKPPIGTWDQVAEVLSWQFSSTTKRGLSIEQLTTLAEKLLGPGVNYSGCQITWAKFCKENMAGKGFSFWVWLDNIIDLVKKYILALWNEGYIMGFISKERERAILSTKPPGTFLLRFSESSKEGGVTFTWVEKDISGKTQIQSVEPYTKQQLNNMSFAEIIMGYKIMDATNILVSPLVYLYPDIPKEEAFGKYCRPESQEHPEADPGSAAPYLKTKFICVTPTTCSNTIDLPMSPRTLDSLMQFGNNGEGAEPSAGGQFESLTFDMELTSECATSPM
# Chain of JAK2 (O60674 whole entry): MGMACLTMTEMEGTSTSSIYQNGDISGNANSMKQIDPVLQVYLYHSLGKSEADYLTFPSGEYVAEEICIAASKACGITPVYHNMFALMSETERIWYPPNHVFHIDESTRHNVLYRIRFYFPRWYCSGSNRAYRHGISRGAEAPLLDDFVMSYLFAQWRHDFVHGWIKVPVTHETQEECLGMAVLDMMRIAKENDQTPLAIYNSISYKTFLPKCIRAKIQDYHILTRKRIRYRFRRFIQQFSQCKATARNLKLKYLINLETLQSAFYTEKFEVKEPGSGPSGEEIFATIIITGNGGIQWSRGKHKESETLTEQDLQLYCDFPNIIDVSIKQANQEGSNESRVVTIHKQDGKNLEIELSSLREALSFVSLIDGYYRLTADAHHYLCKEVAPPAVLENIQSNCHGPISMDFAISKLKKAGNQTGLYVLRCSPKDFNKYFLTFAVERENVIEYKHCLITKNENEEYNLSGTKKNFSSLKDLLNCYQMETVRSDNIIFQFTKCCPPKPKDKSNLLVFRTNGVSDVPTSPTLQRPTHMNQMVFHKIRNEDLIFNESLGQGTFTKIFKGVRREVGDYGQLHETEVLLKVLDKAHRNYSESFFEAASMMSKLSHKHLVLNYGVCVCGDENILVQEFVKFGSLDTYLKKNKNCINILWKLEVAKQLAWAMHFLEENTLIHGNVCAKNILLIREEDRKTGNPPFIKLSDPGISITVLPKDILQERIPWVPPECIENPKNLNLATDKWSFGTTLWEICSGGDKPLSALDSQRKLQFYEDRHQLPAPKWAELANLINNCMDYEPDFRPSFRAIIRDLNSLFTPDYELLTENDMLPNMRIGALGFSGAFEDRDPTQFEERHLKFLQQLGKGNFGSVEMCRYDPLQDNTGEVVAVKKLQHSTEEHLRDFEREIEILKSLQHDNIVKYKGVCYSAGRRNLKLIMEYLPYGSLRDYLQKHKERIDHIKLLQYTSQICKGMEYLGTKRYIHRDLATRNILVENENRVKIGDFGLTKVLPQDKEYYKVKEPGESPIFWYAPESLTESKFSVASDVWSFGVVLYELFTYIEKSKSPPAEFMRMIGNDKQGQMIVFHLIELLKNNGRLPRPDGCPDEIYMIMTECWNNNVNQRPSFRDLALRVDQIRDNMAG
compound,measurement,setting,value
N-hydroxy-2-(1-ethyl-1H-indol-3-yl)-3-(1-hydroxy-1H-indol-3-yl)maleimide [BMA127],STAT3-dependent luciferase expression,[1],least inhibition
"N#CCCCn1cc(C2=C(c3cn(CCCC#N)c4ccccc34)C(=O)NC2=O)c2ccccc21 [BMA097, 2,3-bis[1-(3-cyanopropyl)-1H-indol-3-yl]maleimide]",pull-down of recombinant STAT3 lacking the TAD domain (ΔTAD-C),[2],successfully pulled down
same,pull-down of recombinant STAT3 with further deletion of the SH2 domain (ΔSH2-C),[2],abolished the binding
same,IC50 at 48 h,[3]; 48 hrs,10.6 µM
same,IC50 at 72 h,[3]; 72 hrs,6.5 µM
same,IC50,"[1]; Homo sapiens, MDA-MB-231, read-out: IC50, inhibition of STAT3-dependent luciferase expression",~1.8 µM
same,STAT3-dependent luciferase expression,[1],significantly inhibited
same,"t1/2, inhibition of STAT3-dependent luciferase expression","[1]; re-synthesized BMA097, time course at 2 μM",~ 16 hrs
same,total annexin V-positive cells,"[4]; 2 μM BMA097, 24 hrs",51.9%
same,total annexin V-positive cells,"[4]; 4 μM BMA097, 24 hrs",63.8%
same,level of total JAK2,[5],no effect
same,JAK2 phosphorylation/activation,[5]; Tyr1007/1008,does not inhibit
same,STAT3 pull-down by BMA097-conjugated Sepharose,[6]; lysate of MDA-MB-231 cells,successfully pulled down STAT3
same,competition of STAT3 pulldown by excess free BMA097,[6]; lysate pre-treated with 400 μM BMA097,completely inhibited
same,level of total STAT3,[7],little effect
same,phosphorylation of Ser727 of STAT3,[7],did not affect
same,phosphorylation of Tyr705 of STAT3,"[7]; constitutive, dose- and time-dependent",inhibits
same,nucleus-localized STAT3,"[7]; immunofluorescence and fractionation, 24 hrs",disappeared
same,STAT3 dimerization,"[7]; non-denaturing PAGE, dose- and time-dependent",inhibited
same,IL-6-induced phosphorylation and activation of STAT3,[7]; serum-starved MDA-MB-231 cells,reduced
same,IC50,"[8]; MCF7, 48 h",6.4 µM
same,IC50,"[8]; MCF7, 72 h",3.9 µM
same,growth and final weight of MDA-MB-231 xenograft tumors,[9]; 10 mg/kg IP every 3 days for 18 days,significantly reduced
same,growth and final weight of MDA-MB-231 xenograft tumors,[9]; 40 mg/kg IP every 3 days for 18 days,significantly reduced
same,caspase 3 cleavage in xenograft tumors,[9]; IHC staining,induced
same,phosphorylated STAT3 in xenograft tumors,"[9]; IHC staining, vs vehicle control",reduced level
same,mitochondrial membrane potential (Δψm),[10],induced Δψm loss
same,total annexin V-positive cells,"[11]; 2 μM BMA097, 24 hrs",34.2%
same,total annexin V-positive cells,"[11]; 4 μM BMA097, 24 hrs",48.1%
same,IC50,[12],0.9 to 3.9 µM
same,"expression of STAT3 target genes, cyclin D1 and Bcl-xL",[13],inhibited
same,weight loss and apparent phenotypic changes in the mouse model,[14]; 40 mg/kg,lack of weight loss
same,body weight reduction between the control and treatment groups,[14]; 10 and 40 mg/kg IP,no significant differences
same,IC50,"[15]; MDA-MB-468, 48 h",4 µM
same,IC50,"[15]; MDA-MB-468, 72 h",1.8 µM
same,IC50,"[16]; MDA-MB-231, 48 h",3.6 µM
same,IC50,"[16]; MDA-MB-231, 72 h",0.9 µM
"N#CCCCCn1cc(C2=C(c3cn(CCCCC#N)c4ccccc34)C(=O)NC2=O)c2ccccc21 [BMA100, 2,3-bis[1-(4-cyanobutyl)-1H-indol-3-yl] maleimide]",STAT3-dependent luciferase expression,[1],significantly inhibited
"CCn1cc(C2=C(c3cn(CCC#N)c4ccccc34)C(=O)NC2=O)c2ccccc21 [BMA016, 2-(1-ethyl-1H-indol-3-yl)-3-[1-(2-cyanoethyl)-1H-indol-3-yl]maleimide]",STAT3-dependent luciferase expression,[1],significantly inhibited
"CCn1cc(C2=C(c3cn(CCCC#N)c4ccccc34)C(=O)NC2=O)c2ccccc21 [BMA019, 2-(1-ethyl-1H-indol-3-yl)-3-[1-(3-cyanopropyl)-1H-indol-3-yl]maleimide]",STAT3-dependent luciferase expression,[1],significantly inhibited
"CCn1cc(C2=C(c3cn(CCCCC#N)c4ccccc34)C(=O)N(CO)C2=O)c2ccccc21 [BMA088, N-hydroxymethyl-2-(1-ethyl-1H-indol-3-yl)-3-[1-(4-cyanobutyl)-1H-indol-3-yl] maleimide]",STAT3-dependent luciferase expression,[1],no inhibition
